ChEMBL document CHEMBL3407415, “Synthesis and anticancer activities of ceritinib analogs modified in the terminal piperidine ring” (Eur J Med Chem, 2015)
Calls of active or inactive are those of the source. No cut-off for these calls is given here.

Columns and labels:
Rattus norvegicus [1] = experiment: Toxicity in Rowett nude rat xenografted with human NCI-H2228 cells assessed as body weight reduction at 36.24 mg/kg/day, po administered for 14 days measured during compound treatment; format: organism-based; parameters: route oral; conditions: in vivo, 336 h
Summary of the method: (§1)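 H2228 xenograft-bearing RNU nude rats (n = 6 per group, mean starting tumour 150 mm³) given daily oral gavage in 0.5% MC/0.5% Tween 80, 10 μL/g, for 14 consecutive days. Body weight tracked regularly throughout dosing.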

NCI-H2228 [2] = experiment: Antitumor activity against human NCI-H2228 cells xenografted in Rowett nude rat assessed as tumor growth inhibition at 36.24 mg/kg/day, po administered for 14 days measured on day 15; format: functional, organism-based
Summary of the method: (§2)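 RNU nude rats carrying H2228 tumours, randomized at mean tumour size 150 mm³ (n = 6 per group). Dosed by oral gavage, vehicle 0.5% MC/0.5% Tween 80, 10 μL/g body weight, daily for 14 days starting day 15 post-implant. Tumour volume = ab²/2. Rats killed after 14 days and tumours excised and weighed. Inhibition = (control mean tumour weight − treated mean)/control mean × 100%.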

Rattus norvegicus [3] = experiment: Prodrug conversion in Sprague-Dawley rat assessed as release of ceritinib in plasma at 36.24 mg/kg, po measured over 24 hrs by HPLC analysis; format: ADME, organism-based; parameters: dose 36.24 mg/kg, route oral; conditions: in vivo
Summary of the method: (§3)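 Male SD rats, 200–220 g, randomized into three groups (n = 4). Single oral gavage dose in 0.5% MC/0.5% Tween 80 at 10 μL/g. Plasma sampled at 0.5, 1, 3, 5, 8 and 24 h, deproteinized with ethyl acetate, vortexed and centrifuged at 4000 rpm for 5 min. Organic phase analysed for ceritinib by HPLC.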

NCI-H2228 [4] = experiment: Cytotoxicity against human NCI-H2228 cells assessed as cell viability after 72 hrs by MTS assay; format: functional, cell-based; conditions: NCI-H2228, 72 h
Summary of the method: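 H2228 cells seeded and grown 24 h, then exposed in triplicate to a range of concentrations for 72 h at 37 °C, 5% CO₂. MTS (5 mg/mL solution) added for 4 h, medium removed, plates shaken, absorbance read at 570 nm. Inhibition computed against controls. IC50 = concentration giving 50% growth inhibition.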

NCI-H2228 [5] = experiment: Antitumor activity against human NCI-H2228 cells xenografted in Rowett nude rat assessed as tumor growth inhibition at 38.28 mg/kg/day, po administered for 14 days measured on day 15 relative to vehicle-treated control; format: functional; conditions: read-out: TGI; summary of the method: as §2
Rattus norvegicus [6] = experiment: Toxicity in Rowett nude rat xenografted with human NCI-H2228 cells assessed as body weight reduction at 38.28 mg/kg/day, po administered for 14 days measured during compound treatment; format: organism-based; parameters: route oral; conditions: in vivo, 336 h; summary of the method: as §1
Rattus norvegicus [7] = experiment: Prodrug conversion in Sprague-Dawley rat assessed as release of ceritinib in plasma at 38.28 mg/kg, po measured over 24 hrs by HPLC analysis; format: ADME, organism-based; parameters: dose 38.28 mg/kg, route oral; conditions: in vivo; summary of the method: as §3
Plasma = experiment: Drug uptake in Sprague-Dawley rat plasma at 25 mg/kg, po measured over 24 hrs by HPLC analysis; format: ADME, organism-based; parameters: dose 25 mg/kg, route oral; conditions: in vivo; summary of the method: as §3
NCI-H2228 [8] = experiment: Antitumor activity against human NCI-H2228 cells xenografted in Rowett nude rat assessed as tumor growth inhibition at 30 mg/kg/day, po administered for 14 days measured on day 15; format: functional, organism-based; summary of the method: as §2

Compound	IC50 (NCI-H2228 [4])	also measured
CC(=O)OCOC(=O)N1CCC(c2cc(OC(C)C)c(Nc3ncc(Cl)c(Nc4ccccc4S(=O)(=O)C(C)C)n3)cc2C)CC1	120 nM	Activity (Rattus norvegicus [1]): Non-toxic; TGI (NCI-H2228 [2]): inactive; Drug metabolism (Rattus norvegicus [3]): metabolite_notdetected
Cc1cc(Nc2ncc(Cl)c(Nc3ccccc3S(=O)(=O)C(C)C)n2)c(OC(C)C)cc1C1CCN(C(=O)OCOP(=O)(O)O)CC1	24 nM	inhibition in vivo at 38.28 mg/kg/day (NCI-H2228 [5]): 80%; Activity (Rattus norvegicus [6]): Non-toxic; Drug metabolism (Rattus norvegicus [7]): metabolite_notdetected
CCC(C)OC(=O)N1CCC(c2cc(OC(C)C)c(Nc3ncc(Cl)c(Nc4ccccc4S(=O)(=O)C(C)C)n3)cc2C)CC1 (stereo not given)	7400 nM	–
Cc1cc(Nc2ncc(Cl)c(Nc3ccccc3S(=O)(=O)C(C)C)n2)c(OC(C)C)cc1C1CCN(P(=O)(O)OCc2ccccc2)CC1	57.4 nM	–
CCCCCOC(=O)N1CCC(c2cc(OC(C)C)c(Nc3ncc(Cl)c(Nc4ccccc4S(=O)(=O)C(C)C)n3)cc2C)CC1	67200 nM	–
CCOP(=O)(OCC)N1CCC(c2cc(OC(C)C)c(Nc3ncc(Cl)c(Nc4ccccc4S(=O)(=O)C(C)C)n3)cc2C)CC1	571 nM	–
Cc1cc(Nc2ncc(Cl)c(Nc3ccccc3S(=O)(=O)C(C)C)n2)c(OC(C)C)cc1C1CCN(P(=O)(OCc2ccccc2)OCc2ccccc2)CC1	2690 nM	–
COC(=O)N1CCC(c2cc(OC(C)C)c(Nc3ncc(Cl)c(Nc4ccccc4S(=O)(=O)C(C)C)n3)cc2C)CC1	1110 nM	–
Cc1cc(Nc2ncc(Cl)c(Nc3ccccc3S(=O)(=O)C(C)C)n2)c(OC(C)C)cc1C1CCN(P(=O)(Oc2ccccc2)Oc2ccccc2)CC1	14400 nM	–
Cc1cc(Nc2ncc(Cl)c(Nc3ccccc3S(=O)(=O)C(C)C)n2)c(OC(C)C)cc1C1CCN(C(=O)OCOP(=O)(OCc2ccccc2)OCc2ccccc2)CC1	1040 nM	–
CCOC(=O)N1CCC(c2cc(OC(C)C)c(Nc3ncc(Cl)c(Nc4ccccc4S(=O)(=O)C(C)C)n3)cc2C)CC1	1200 nM	–
Cc1cc(Nc2ncc(Cl)c(Nc3ccccc3S(=O)(=O)C(C)C)n2)c(OC(C)C)cc1C1CCNCC1 [CERITINIB]	103 nM	Drug uptake (Plasma): Active; TGI (NCI-H2228 [8]): Active
